# Columns and labels:
# Type in all cases: physicochemical
# [1] = RP-HPLC temperature profiling of peptide self-association; conditions: Gemini C18, 100mM NaClO4, 10mM NH4H2PO4, pH 7, 2%B per minute, 5°C - 80°C in 3°C increments, peptide 1.7mg/ml, retention times normalized to 5°C minus random coil control peptide
# How it was run: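 Gradient is 0-100%B over 50 minutes; eluent B is 50/50 H2O/CH3CN with the same salts. Retention time at each temperature minus that at 5°C gives the normalised value. Association parameter = peptide normalised value minus control normalised value; the maximum is reported.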
# [2] = Circular dichroism spectra; conditions: 5°C; for [θ]222 Benign (mean residue ellipticity at 222 nm): CD, peptide 211μm to 265μm (0.2 mg/ml), 1 mm cell, average of 6 scans; for [θ]222 Benign (mean residue ellipticity at 222 nm) / [θ]222/[θ]208 Benign: benign buffer (100mM KCl, 50mM PO4, pH 7); for [θ]222/[θ]208 50% TFE / [θ]222/[θ]208 Benign: ratio of mean residue ellipticity at 222 nm and 208 nm; for [θ]222/[θ]208 50% TFE: 50/50 benign buffer/TFE (v/v)
# How it was run: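 Disulfide-bridged peptides (N-acetylated, C-amidated, N-terminal Cys-Gly-Gly, air-oxidised overnight at 4°C in 100mM ammonium bicarbonate pH 8.3). Stocks of 2mg/mL in benign buffer are diluted to 0.2 mg/ml in benign buffer or buffer with 50% TFE. Concentration is by amino acid analysis. Scans run 190–255 nm in 0.5 nm steps at 50 nm per minute. Ellipticity is converted to molar ellipticity using mean residue weight, path length and concentration.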
# [3] = Thermal denaturation by circular dichroism spectroscopy at 222 nm; conditions: CD at 222 nm, benign buffer (100mM KCl, 50mM PO4, pH 7), 5°C to 90°C in 0.5°C increments, 60°C/hour, from plot of fraction folded versus temperature
# How it was run: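 Disulfide-bridged two-stranded peptides (air-oxidised overnight at 4°C in 100mM ammonium bicarbonate, pH 8.3) diluted to 0.2 mg/ml in 100mM KCl, 50mM PO4, pH 7 (1 mm cell). Concentration by amino acid analysis. Ellipticity at 222 nm scanned 5°C to 90°C, 0.5°C steps, 60°C/hour. Fraction folded from observed, fully folded and fully unfolded ellipticities. Tm is the 50%-unfolded temperature; ΔTm is taken versus native peptide.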
# [4] = listed as R101A/L110A/K112A/K118A
Substance,"PA,Max (maximum association parameter, self-association) [1]","PA,Max (maximum association parameter, self-association) [1, 4]",[θ]222 Benign (mean residue ellipticity at 222 nm) [2],[θ]222/[θ]208 50% TFE [2] [deg cm^2 dmol^-1],[θ]222/[θ]208 Benign [2] [deg cm^2 dmol^-1],Tm (temperature at which 50% of the peptide is unfolded) [3] [°C],"Tm (temperature at which 50% of the peptide is unfolded) [3, 4]",[θ]222/[θ]208 Benign ([2]; listed as native peptide)
"TM7: TM85-119 analog with R101A/L110A/K112A/K118A substitutions (VASLNRRIQLVEEELDAAQERLATAAQALEEAEAA; not fully specified; Cys-Gly-Gly linker; UniProt P09493 85-119, looked up, variant R101A L110A K112A K118A)",0,zero,"-9,578 deg cm^2 dmol^-1",0.97,0.86,<5,less than 5 °C,
"Native: native tropomyosin 85-119 coiled-coil sequence with N-terminal Cys-Gly-Gly linker, N-acetylated, C-amidated, disulfide-bridged (Ac-CGGVASLNRRIQLVEEELDRAQERLATALQKLEEAEKA-NH2; also: disulfide-bridged two-stranded dimer (linker Cys); UniProt P09493 85-119, looked up, fragment)",3.4,,"-36,213 deg cm^2 dmol^-1",0.96,1.08,52.9,,greater than 1 deg cm^2 dmol^-1
"TM2: TM85-119 analog with K118A substitution (VASLNRRIQLVEEELDRAQERLATALQKLEEAEAA; not fully specified; Cys-Gly-Gly linker; UniProt P09493 85-119, looked up, variant K118A)",2.7,,"-30,548 deg cm^2 dmol^-1",0.97,1.08,48.7,,
"TM4: TM85-119 analog with R101A substitution (VASLNRRIQLVEEELDAAQERLATALQKLEEAEKA; not fully specified; Cys-Gly-Gly linker; UniProt P09493 85-119, looked up, variant R101A)",1.8,,"-34,390 deg cm^2 dmol^-1",0.96,1.08,46.0,,
"TM3: TM85-119 analog with K112A/K118A substitutions (VASLNRRIQLVEEELDRAQERLATALQALEEAEAA; not fully specified; Cys-Gly-Gly linker; UniProt P09493 85-119, looked up, variant K112A K118A)",2.4,,"-29,457 deg cm^2 dmol^-1",0.97,1.08,45.3,,

# From publication PMC2856757 (Journal of structural biology, 2010)
